Active and inactive are the calls of the source. No cut-off for these calls is given here. Where a SMILES comes first, the peptide text is derived from it. Bridges are numbered along the chain shown (N, C = ends). [ ]: non-standard residue; d: D form. Pro(3S-OH) = O=C(O)[C@H]1NCC[C@@H]1O; pGlu = O=C1CC[C@@H](C(=O)O)N1

From ChEMBL document CHEMBL1154792, “chi-Conopeptide pharmacophore development: toward a novel class of norepinephrine transporter inhibitor (Xen2174) for pain” (J Med Chem, 2009) come the findings set out here.

Sodium-dependent noradrenaline transporter, sequence (P23975 whole entry): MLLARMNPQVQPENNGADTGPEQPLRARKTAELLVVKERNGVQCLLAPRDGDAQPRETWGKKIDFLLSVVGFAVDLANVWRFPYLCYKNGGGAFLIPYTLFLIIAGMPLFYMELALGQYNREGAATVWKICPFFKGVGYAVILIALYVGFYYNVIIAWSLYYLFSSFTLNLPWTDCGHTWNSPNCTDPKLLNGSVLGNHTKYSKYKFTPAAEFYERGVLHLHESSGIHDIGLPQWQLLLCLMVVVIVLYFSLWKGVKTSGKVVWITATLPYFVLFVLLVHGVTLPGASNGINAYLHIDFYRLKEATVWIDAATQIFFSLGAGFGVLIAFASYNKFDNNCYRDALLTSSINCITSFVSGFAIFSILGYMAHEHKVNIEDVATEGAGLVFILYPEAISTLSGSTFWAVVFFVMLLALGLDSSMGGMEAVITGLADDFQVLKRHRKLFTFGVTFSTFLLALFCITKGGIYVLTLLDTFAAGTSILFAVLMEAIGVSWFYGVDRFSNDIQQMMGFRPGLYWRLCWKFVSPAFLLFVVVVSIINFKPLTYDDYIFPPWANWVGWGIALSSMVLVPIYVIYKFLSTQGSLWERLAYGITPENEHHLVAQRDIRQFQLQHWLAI

This assay deals with Sodium-dependent noradrenaline transporter (Homo sapiens, UniProt P23975). Description: Displacement of [3H]nisoxetine from human NET expressed in COS7 cells. The class given is cell-based. Particulars: COS-7. The method in brief:
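Membranes from COS-7 cells transfected with human NET were incubated with [3H]nisoxetine (4.3 nM) with or without peptide (1 nM to 100 μM, triplicate) for 1 h at RT. Filter-retained radioactivity was counted by liquid scintillation, and values are given as pIC50. Data are means of 2–5 experiments in triplicate; peptide concentration was set by calibrated HPLC at 214 nm.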
On the technique in general: Loss of bound radioactivity is the signal in a displacement assay; it reports binding, not function.
Consider `CC(C)C[C@@H]1NC(=O)[C@H](CCCCN)NC(=O)[C@H](CCCNC(=N)N)NC(=O)CNC(=O)[C@@H]2CSSC[C@H](NC1=O)C(=O)N[C@@H](Cc1cnc[nH]1)C(=O)N1CC[C@H](O)[C@H]1C(=O)N[C@H](C(=O)O)CSSC[C@H](NC(=O)[C@@H](NC(=O)CNC(=O)[C@@H]1CCC(=O)N1)C(C)C)C(=O)N2` ([pGlu]GVCCGRKLCH[Pro(3S-OH)]C-OH; disulfide 4-13, 5-10), for which the outcome was inactive. As to `CC(C)C[C@@H]1NC(=O)[C@H](CCCCN)NC(=O)[C@H](Cc2ccc(O)cc2)NC(=O)CNC(=O)[C@@H]2CSSC[C@H](NC1=O)C(=O)N[C@@H](Cc1cnc[nH]1)C(=O)N[C@H](CC(=O)O)C(=O)N[C@H](C(=O)O)CSSC[C@H](NC(=O)[C@@H](NC(=O)CNC(=O)[C@@H]1CCC(=O)N1)C(C)C)C(=O)N2`, the result was inactive. Turning to `CC(C)C[C@@H]1NC(=O)[C@H](CCCCN)NC(=O)[C@H](Cc2ccc(O)cc2)NC(=O)CNC(=O)[C@@H]2CSSC[C@H](NC1=O)C(=O)N[C@@H](Cc1ccc(O)cc1)C(=O)N1CC[C@H](O)[C@H]1C(=O)N[C@H](C(=O)O)CSSC[C@H](NC(=O)[C@@H](NC(=O)CNC(=O)[C@@H]1CCC(=O)N1)C(C)C)C(=O)N2` ([pGlu]GVCCGYKLCY[Pro(3S-OH)]C-OH; disulfide 4-13, 5-10), the outcome was Active. For `CC(C)C[C@@H]1NC(=O)[C@H](CCCCN)NC(=O)[C@H]2CCCN2C(=O)CNC(=O)[C@@H]2CSSC[C@H](NC1=O)C(=O)N[C@@H](Cc1cnc[nH]1)C(=O)N1CC[C@H](O)[C@H]1C(=O)N[C@H](C(=O)O)CSSC[C@H](NC(=O)[C@@H](NC(=O)CNC(=O)[C@@H]1CCC(=O)N1)C(C)C)C(=O)N2`, the result was inactive. Then `CC(C)C[C@@H]1NC(=O)[C@H](CCCCN)NC(=O)[C@H](Cc2ccc(O)cc2)NC(=O)CNC(=O)[C@@H]2CSSC[C@H](NC1=O)C(=O)N[C@@H](Cc1cccnc1)C(=O)N1CC[C@H](O)[C@H]1C(=O)N[C@H](C(=O)O)CSSC[C@H](NC(=O)[C@@H](NC(=O)CNC(=O)[C@@H]1CCC(=O)N1)C(C)C)C(=O)N2`, with “Active”; and `CC[C@H](C)[C@@H]1NC(=O)CNC(=O)[C@@H]2CSSC[C@H](NC(=O)[C@H](CC(C)C)NC(=O)[C@H](CCCCN)NC1=O)C(=O)N[C@@H](Cc1cnc[nH]1)C(=O)N1CC[C@H](O)[C@H]1C(=O)N[C@H](C(=O)O)CSSC[C@H](NC(=O)[C@@H](NC(=O)CNC(=O)[C@@H]1CCC(=O)N1)C(C)C)C(=O)N2`, with “inactive”; and `CC(C)C[C@@H]1NC(=O)[C@H](CCCCN)NC(=O)[C@H](Cc2ccc(O)cc2)NC(=O)CNC(=O)[C@@H]2CSSC[C@H](NC1=O)C(=O)N[C@@H](CCCNC(=N)N)C(=O)N1CC[C@H](O)[C@H]1C(=O)N[C@H](C(=O)O)CSSC[C@H](NC(=O)[C@@H](NC(=O)CNC(=O)[C@@H]1CCC(=O)N1)C(C)C)C(=O)N2`, with “Active”. Then `CC(C)[C@H](NC(=O)CNC(=O)[C@@H]1CCC(=O)N1)C(=O)N[C@H]1CSSC[C@@H](C(=O)O)NC(=O)[C@@H]2[C@@H](O)CCN2C(=O)[C@H](Cc2cnc[nH]2)NC(=O)[C@@H]2CSSC[C@H](NC1=O)C(=O)NCC(=O)N[C@@H](Cc1ccc(O)cc1)C(=O)N[C@@H](CCCCN)C(=O)N[C@@H](C1CCCCC1)C(=O)N2`, with “Active”; and `CC(C)C[C@@H]1NC(=O)[C@H](CCCCN)NC(=O)[C@H](CCCCN)NC(=O)CNC(=O)[C@@H]2CSSC[C@H](NC1=O)C(=O)N[C@@H](Cc1cnc[nH]1)C(=O)N1CC[C@H](O)[C@H]1C(=O)N[C@H](C(=O)O)CSSC[C@H](NC(=O)[C@@H](NC(=O)CNC(=O)[C@@H]1CCC(=O)N1)C(C)C)C(=O)N2` ([pGlu]GVCCGKKLCH[Pro(3S-OH)]C-OH; disulfide 4-13, 5-10), with “inactive”; and `CCCC[C@@H]1NC(=O)[C@H](CCCCN)NC(=O)[C@H](Cc2ccc(O)cc2)NC(=O)CNC(=O)[C@@H]2CSSC[C@H](NC1=O)C(=O)N[C@@H](Cc1cnc[nH]1)C(=O)N1CC[C@H](O)[C@H]1C(=O)N[C@H](C(=O)O)CSSC[C@H](NC(=O)[C@@H](NC(=O)CNC(=O)[C@@H]1CCC(=O)N1)C(C)C)C(=O)N2`, with “Active”.
